The values below come from ChEMBL document CHEMBL3774327, “Design, synthesis, and analysis of antagonists of GPR55: Piperidine-substituted 1,3,4-oxadiazol-2-ones” (Bioorg Med Chem Lett, 2016).

For orientation: IC50 means the concentration that inhibits the measured activity by half.

Type in all cases: cell-based
Assay [1] is described as follows: Antagonist activity at GRP55E (unknown origin) over-expressed with GFP-tagged beta-arr2 in human U2OS cells assessed as inhibition of LPI induced beta-arrestin recruitment preincubated for 30 mins by beta-arrestin recruitment assay. (In general: Recruitment of arrestin is a read-out of receptor activation apart from second messengers.)
A short description of assay [2]: Antagonist activity at HA-epitope tagged GRP55E expressed with GFP-tagged beta-arr2 in human U2OS cells assessed as LPI-stimulated redistribution of beta-arr2 preincubated for 15 mins by beta-arrestin translocation assay.
The target of assay [3] is G-protein coupled receptor 55 (Homo sapiens, UniProt Q9Y2T6). Put plainly: Antagonist activity at beta-galactosidase fragment-fused GRP55 (unknown origin) over-expressed with N-terminal deletion beta-galactosidase mutant-tagged beta-arr2 in […] cells assessed as inhibition of LPI induced beta-arrestin activity preincubated for 30 mins by PathHunter chemiluminescent complementation assay. The conditions noted are these: cho-k1. In a few lines: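 Inhibition of LPI-induced β-arrestin activity was quantitated by chemiluminescence. Concentration-response curves were run in triplicate against 6 μM LPI, and IC50 was derived with 95% confidence intervals.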
Sequence of G-protein coupled receptor 55 (Q9Y2T6 whole entry, looked up, stated change not applied, the tested form may be a part): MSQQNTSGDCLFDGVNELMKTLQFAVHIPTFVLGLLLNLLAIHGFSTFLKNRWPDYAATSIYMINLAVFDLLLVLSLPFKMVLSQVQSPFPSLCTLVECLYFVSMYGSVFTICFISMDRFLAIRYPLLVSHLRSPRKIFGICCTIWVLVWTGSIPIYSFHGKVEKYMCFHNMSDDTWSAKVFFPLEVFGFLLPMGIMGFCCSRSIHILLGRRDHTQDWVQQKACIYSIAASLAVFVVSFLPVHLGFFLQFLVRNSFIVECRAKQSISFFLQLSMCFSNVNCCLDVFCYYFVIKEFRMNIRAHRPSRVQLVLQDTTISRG

For `O=C(N1CCC(n2nc(-c3ccco3)oc2=O)CC1)C1(c2ccccc2)CC1`, in assay [1], the IC50 is over 15 µM.
Take `Cc1nc(N2CCN(C(=O)c3ccco3)CC2)c2c3c(sc2n1)CCCC3`: the IC50 in assay [2] came out at 0.7 µM.
Still for that read-out and setting: the figure for `Cc1ccc(C2(C(=O)N3CCC(n4nc(-c5ccccc5)oc4=O)CC3)CC2)cc1` is 1.1 µM.
In the case of `COc1ccc(C2(C(=O)N3CCC(n4nc(-c5ccc(C(F)(F)F)cc5)oc4=O)CC3)CC2)cc1`, the IC50 in assay [3] (read-out: IC50) was 1.8 µM.
Turning to `COc1ccc(-c2nn(C3CCN(C(=O)C4(c5ccccc5)CC4)CC3)c(=O)o2)cc1`, the IC50 in assay [3] (read-out: IC50) was determined as 7 µM.
On the same count and under the same terms, then `O=C(N1CCC(n2nc(-c3ccccc3)oc2=O)CC1)C1(c2ccc(Cl)cc2Cl)CC1`, with 2.5 µM.
Consider `O=C(N1CCC(n2nc(-c3cccc(C(F)(F)F)c3)oc2=O)CC1)C1(c2ccccc2)CC1`, for which, in assay [1], the IC50 is over 15 µM.
Consider `Cc1ccc(C2(C(=O)N3CCC(n4nc(-c5ccccc5)oc4=O)CC3)CC2(C)C)cc1` (racemic), for which the IC50 in assay [3] (read-out: IC50) was found to be 0.77 µM.
In the case of `O=C(N1CCC(n2nc(-c3ccccc3)oc2=O)CC1)C1(c2ccc(Cl)cc2)CC1`, the IC50 in assay [3] (read-out: IC50) is 0.64 µM.
Consider `COc1ccc(C2(C(=O)N3CCC(n4nc(-c5ccccc5)oc4=O)CC3)CC2)cc1`, for which, in assay [3], the IC50 entry was “ND(Insoluble)”.
Turning to `O=C(N1CCC(n2nc(-c3ccccc3)oc2=O)CC1)C1(c2ccccc2)CC1`, the IC50 in assay [3] (read-out: IC50) is 12 µM.
`O=C(N1CCC(n2nc(-c3cccnc3)oc2=O)CC1)C1(c2ccccc2)CC1`: the IC50 in assay [3] (read-out: IC50) is 0.42 µM.
As to `COc1ccc(-c2nn(C3CCN(C(=O)C4(c5ccc(OC)cc5)CC4)CC3)c(=O)o2)cc1`, the IC50 entry in assay [3] is “ND(Insoluble)”.
For the compound `Cc1cc(C)c2nc(-c3ccccn3)cc(C(=O)Nc3ccc(S(=O)(=O)Nc4onc(C)c4C)cc3)c2c1`, in assay [2], the IC50 amounted to 0.22 µM.
With `O=C(N1CCC(n2nc(-c3cccs3)oc2=O)CC1)C1(c2ccccc2)CC1`, the IC50 in assay [1] is over 15 µM.
Consider `O=C(c1cccc2ccccc12)N1CCC(n2nc(-c3ccccc3)oc2=O)CC1`, for which the IC50 in assay [1] was over 15 µM.
For `O=C(N1CCC(n2nc(-c3ccc(C(F)(F)F)cc3)oc2=O)CC1)C1(c2ccccc2)CC1`, in assay [3], the IC50 entry is listed as “ND(Insoluble)”.
